Test [1] concerns the target T1, Histone deacetylase 8 (Homo sapiens) (UniProt Q9BY41).
T1 sequence (whole entry): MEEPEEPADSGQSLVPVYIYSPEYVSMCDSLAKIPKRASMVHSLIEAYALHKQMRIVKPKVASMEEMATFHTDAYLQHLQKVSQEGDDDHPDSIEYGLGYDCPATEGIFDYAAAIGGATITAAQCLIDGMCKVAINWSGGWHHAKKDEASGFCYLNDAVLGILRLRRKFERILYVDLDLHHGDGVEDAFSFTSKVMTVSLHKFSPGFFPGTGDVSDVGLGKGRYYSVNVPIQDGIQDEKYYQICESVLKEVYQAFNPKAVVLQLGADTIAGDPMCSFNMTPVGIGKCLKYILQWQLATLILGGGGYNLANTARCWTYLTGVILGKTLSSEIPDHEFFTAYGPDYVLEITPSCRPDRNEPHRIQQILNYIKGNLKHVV
Kind of test: Inhibition of recombinant human HDAC8 enzyme using Ac-LeuGlyLys (tfa)-AMC as substrate at 50 uM after 15 to 30 mins. The method, boiled down:
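HDAC8 (5 ng/well) was incubated 30 min at 37 °C with 50 μM compound and 400 μM trifluoroacetylated substrate Ac-Leu-Gly-Lys(Tfa)-AMC in Tris-HCl pH 8.0 buffer with NaCl, KCl, MgCl2 and BSA. Trypsin (0.4 mg/mL) development ran 15–30 min at room temperature, with a 360/460 nm read-out. There were at least two separate duplicate assays.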

In test [2] the target is Histone deacetylase 3/NCoR1 (Homo sapiens) (UniProt O15379+O75376). The note with it: 50 uM.
For test [3], the target named is T2, Histone deacetylase 11 (Homo sapiens) (UniProt Q96DB2).
T2 sequence (whole entry): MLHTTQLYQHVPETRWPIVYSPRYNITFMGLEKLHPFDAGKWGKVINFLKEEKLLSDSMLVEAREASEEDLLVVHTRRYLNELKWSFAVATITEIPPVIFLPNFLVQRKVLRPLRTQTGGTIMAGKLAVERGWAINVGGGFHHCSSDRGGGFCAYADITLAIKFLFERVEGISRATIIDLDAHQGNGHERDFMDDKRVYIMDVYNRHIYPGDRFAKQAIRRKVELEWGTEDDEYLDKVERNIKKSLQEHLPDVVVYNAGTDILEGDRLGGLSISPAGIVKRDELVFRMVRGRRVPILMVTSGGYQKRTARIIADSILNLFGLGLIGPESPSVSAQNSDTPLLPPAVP
In words: Inhibition of recombinant human HDAC11 enzyme using Ac-LeuGlyLys(Ac)-AMC as substrate at 50 uM after 15 to 30 mins. The method in brief: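 HDAC11 (500 ng/well) was tested at a single 50 μM peptide concentration with 80 μM Ac-Leu-Gly-Lys(Ac)-AMC in Tris-HCl pH 8.0 buffer containing BSA, for 30 min at 37 °C. Trypsin development (0.4 mg/mL, 15–30 min, room temperature) released AMC, read at ex 360/em 460 nm. […] There were at least two assays in duplicate.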

The target of test [4] is T3, Protein deacetylase HDAC6 (Homo sapiens) (UniProt Q9UBN7).
T3 sequence (whole entry): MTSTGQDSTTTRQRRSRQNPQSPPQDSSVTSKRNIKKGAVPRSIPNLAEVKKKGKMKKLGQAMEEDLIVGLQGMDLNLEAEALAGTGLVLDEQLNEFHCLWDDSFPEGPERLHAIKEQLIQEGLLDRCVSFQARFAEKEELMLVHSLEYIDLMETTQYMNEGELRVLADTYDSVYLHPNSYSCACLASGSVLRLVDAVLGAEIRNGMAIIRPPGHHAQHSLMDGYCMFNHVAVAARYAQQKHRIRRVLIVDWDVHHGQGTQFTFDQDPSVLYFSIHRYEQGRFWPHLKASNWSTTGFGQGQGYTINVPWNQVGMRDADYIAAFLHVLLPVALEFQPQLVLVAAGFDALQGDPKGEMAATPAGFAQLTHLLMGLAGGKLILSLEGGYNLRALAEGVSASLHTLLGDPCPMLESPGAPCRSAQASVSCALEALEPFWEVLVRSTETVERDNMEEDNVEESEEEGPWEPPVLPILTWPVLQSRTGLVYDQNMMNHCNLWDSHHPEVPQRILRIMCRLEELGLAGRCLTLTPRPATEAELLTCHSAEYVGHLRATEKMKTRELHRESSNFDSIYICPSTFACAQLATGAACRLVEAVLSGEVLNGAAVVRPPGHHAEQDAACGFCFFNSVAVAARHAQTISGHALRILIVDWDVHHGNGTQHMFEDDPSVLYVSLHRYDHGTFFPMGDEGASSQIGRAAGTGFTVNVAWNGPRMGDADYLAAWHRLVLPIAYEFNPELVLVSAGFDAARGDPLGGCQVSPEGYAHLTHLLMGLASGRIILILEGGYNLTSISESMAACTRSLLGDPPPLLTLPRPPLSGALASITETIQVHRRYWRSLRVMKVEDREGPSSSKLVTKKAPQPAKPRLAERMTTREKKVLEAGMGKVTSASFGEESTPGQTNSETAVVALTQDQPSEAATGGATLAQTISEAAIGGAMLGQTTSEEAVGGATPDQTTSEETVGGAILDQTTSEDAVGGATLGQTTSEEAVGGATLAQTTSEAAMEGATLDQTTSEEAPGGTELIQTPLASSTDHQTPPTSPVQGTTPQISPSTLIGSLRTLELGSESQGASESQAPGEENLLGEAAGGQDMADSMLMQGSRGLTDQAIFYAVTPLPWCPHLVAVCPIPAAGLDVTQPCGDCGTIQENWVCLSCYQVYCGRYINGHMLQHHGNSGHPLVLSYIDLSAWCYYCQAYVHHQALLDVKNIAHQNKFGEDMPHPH
In words: Inhibition of recombinant human HDAC6 enzyme using flurogenic Ac-LeuGlyLys (Ac)-AMC as substrate at 50 uM after 15 to 30 mins. The method, boiled down: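 The single-point screen used HDAC6 at 60 ng/well, 50 μM compound and 80 μM Ac-Leu-Gly-Lys(Ac)-AMC in pH 8.0 Tris buffer with 0.5 mg/mL BSA, incubated 30 min at 37 °C. Trypsin (0.4 mg/mL) was added for 15–30 min at room temperature, and fluorescence was read at 360/460 nm. Each result came from two or more assays run in duplicate.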

Test [5] deals with T4, Polyamine deacetylase HDAC10 (Homo sapiens) (UniProt Q969S8).
T4 sequence (whole entry): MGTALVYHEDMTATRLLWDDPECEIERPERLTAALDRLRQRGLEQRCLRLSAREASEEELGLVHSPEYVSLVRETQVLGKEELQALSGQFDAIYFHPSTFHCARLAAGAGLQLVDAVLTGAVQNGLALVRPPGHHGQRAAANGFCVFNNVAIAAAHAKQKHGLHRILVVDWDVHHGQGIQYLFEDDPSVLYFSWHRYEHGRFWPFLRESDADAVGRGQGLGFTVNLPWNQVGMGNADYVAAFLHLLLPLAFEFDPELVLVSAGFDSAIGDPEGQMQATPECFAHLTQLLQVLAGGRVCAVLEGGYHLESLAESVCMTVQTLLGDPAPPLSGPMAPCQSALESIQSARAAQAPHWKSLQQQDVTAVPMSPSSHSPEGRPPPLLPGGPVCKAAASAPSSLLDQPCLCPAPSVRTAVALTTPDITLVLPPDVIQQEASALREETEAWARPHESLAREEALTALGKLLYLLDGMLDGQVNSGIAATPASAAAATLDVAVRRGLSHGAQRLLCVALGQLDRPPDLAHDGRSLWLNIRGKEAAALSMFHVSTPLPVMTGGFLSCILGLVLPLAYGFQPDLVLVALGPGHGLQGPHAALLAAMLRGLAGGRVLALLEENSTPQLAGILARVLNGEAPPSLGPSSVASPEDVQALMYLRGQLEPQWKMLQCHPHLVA
In words: Inhibition of recombinant human HDAC10 enzyme using tetrapeptide Ac-ArgThr-Lys(Ac)Lys(Ac)-AMC as substrate at 50 uM after 15 to 30 mins. The method, boiled down: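 Recombinant human HDAC10 (500 ng/well) was screened at 50 μM compound, with 100 μM of the Lys(Ac)-Lys(Ac)-AMC tetrapeptide substrate, in Tris-HCl pH 8.0 buffer with NaCl, KCl, MgCl2 and 0.5 mg/mL BSA. Plates were incubated 30 min at 37 °C, then developed with trypsin (0.4 mg/mL) for 15–30 min at room temperature and read at ex 360/em 460 nm. There were at least two assays in duplicate.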

Test [6] deals with Histone deacetylase 3/NCoR1 (Homo sapiens, UniProt O15379). In words: Inhibition of GST-tagged recombinant human HDAC3/NcoR1 enzyme using flurogenic Ac-LeuGlyLys (Ac)-AMC as substrate after 15 to 30 mins. Type of test: protein-complex assay.
For test [7], the target named is T5, Histone deacetylase 11 (Homo sapiens, UniProt Q96DB2).
T5 sequence (Q96DB2 whole entry): T2 sequence (whole entry)
Kind of test: Inhibition of recombinant human HDAC11 enzyme using Ac-LeuGlyLys(Ac)-AMC as substrate after 15 to 30 mins.

The target in test [8] is Histone deacetylase 1 (Homo sapiens, UniProt Q13547). In words: Inhibition of recombinant human HDAC1 enzyme using flurogenic Ac-LeuGlyLys (Ac)-AMC as substrate after 15 to 30 mins.
Test [9] deals with T6, Histone deacetylase 8 (Homo sapiens, UniProt Q9BY41).
T6 sequence (Q9BY41 whole entry): T1 sequence (whole entry)
In words: Inhibition of recombinant human HDAC8 enzyme using Ac-LeuGlyLys (tfa)-AMC as substrate after 15 to 30 mins.

Test [10] deals with Histone deacetylase 2 (Homo sapiens, UniProt Q92769). Kind of test: Inhibition of recombinant human HDAC2 enzyme using flurogenic Ac-LeuGlyLys (Ac)-AMC as substrate after 15 to 30 mins.
For test [11], the target named is T7, Polyamine deacetylase HDAC10 (Homo sapiens, UniProt Q969S8).
T7 sequence (Q969S8 whole entry): T4 sequence (whole entry)
In words: Inhibition of recombinant human HDAC10 enzyme using tetrapeptide Ac-ArgThr-Lys(Ac)Lys(Ac)-AMC as substrate after 15 to 30 mins.

For test [12], the target named is T8, Protein deacetylase HDAC6 (Homo sapiens, UniProt Q9UBN7).
T8 sequence (Q9UBN7 whole entry): T3 sequence (whole entry)
In words: Inhibition of recombinant human HDAC6 enzyme using flurogenic Ac-LeuGlyLys (Ac)-AMC as substrate after 15 to 30 mins.

What is called inhibition is the change of the read-out against control, counted positive when it falls. Broadly, the Ki is a measure of affinity in units of concentration, obtained from inhibition or displacement.

Chain of Histone deacetylase 2 (Q92769 whole entry): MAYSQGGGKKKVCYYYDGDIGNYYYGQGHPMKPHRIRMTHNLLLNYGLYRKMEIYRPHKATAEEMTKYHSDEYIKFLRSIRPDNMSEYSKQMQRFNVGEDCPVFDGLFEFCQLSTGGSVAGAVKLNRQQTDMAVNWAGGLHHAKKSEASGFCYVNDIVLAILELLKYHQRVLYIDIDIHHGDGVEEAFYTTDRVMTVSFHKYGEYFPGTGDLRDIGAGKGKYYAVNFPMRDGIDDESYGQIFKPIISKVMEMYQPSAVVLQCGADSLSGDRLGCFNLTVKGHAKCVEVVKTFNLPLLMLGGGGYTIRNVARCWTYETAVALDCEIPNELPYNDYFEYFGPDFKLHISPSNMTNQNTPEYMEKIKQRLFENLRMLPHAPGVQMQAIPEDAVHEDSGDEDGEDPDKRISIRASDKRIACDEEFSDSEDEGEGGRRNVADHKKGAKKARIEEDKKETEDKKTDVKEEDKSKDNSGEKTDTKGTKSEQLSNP
Chain of Histone deacetylase 1 (Q13547 whole entry): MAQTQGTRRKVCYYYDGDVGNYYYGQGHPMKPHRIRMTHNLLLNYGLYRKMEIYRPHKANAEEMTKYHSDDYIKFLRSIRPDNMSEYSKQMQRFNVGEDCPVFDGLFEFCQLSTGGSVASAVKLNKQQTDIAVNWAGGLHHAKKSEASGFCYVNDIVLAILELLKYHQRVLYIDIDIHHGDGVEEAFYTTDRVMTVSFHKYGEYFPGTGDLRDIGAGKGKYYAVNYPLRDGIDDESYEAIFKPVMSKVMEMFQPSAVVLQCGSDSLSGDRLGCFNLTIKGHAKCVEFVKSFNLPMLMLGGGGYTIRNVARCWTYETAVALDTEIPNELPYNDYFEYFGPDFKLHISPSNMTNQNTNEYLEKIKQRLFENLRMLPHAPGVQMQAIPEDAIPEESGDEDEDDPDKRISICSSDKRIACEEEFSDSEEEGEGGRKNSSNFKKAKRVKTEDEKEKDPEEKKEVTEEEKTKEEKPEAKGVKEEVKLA
Chain of Histone deacetylase 3/NCoR1 (O15379 whole entry): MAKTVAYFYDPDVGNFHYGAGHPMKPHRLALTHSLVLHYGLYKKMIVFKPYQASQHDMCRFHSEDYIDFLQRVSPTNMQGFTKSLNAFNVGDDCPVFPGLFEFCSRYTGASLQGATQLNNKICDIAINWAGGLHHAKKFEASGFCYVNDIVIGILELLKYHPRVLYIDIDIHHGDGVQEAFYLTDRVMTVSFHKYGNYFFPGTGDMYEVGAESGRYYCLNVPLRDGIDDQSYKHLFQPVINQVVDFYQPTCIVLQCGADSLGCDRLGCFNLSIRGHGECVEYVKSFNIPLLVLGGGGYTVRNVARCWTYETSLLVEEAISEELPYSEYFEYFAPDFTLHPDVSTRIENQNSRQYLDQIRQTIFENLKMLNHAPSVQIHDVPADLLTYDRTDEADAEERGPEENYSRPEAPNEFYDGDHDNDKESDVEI
Chain of Histone deacetylase 3/NCoR1 (O75376 whole entry, further chain): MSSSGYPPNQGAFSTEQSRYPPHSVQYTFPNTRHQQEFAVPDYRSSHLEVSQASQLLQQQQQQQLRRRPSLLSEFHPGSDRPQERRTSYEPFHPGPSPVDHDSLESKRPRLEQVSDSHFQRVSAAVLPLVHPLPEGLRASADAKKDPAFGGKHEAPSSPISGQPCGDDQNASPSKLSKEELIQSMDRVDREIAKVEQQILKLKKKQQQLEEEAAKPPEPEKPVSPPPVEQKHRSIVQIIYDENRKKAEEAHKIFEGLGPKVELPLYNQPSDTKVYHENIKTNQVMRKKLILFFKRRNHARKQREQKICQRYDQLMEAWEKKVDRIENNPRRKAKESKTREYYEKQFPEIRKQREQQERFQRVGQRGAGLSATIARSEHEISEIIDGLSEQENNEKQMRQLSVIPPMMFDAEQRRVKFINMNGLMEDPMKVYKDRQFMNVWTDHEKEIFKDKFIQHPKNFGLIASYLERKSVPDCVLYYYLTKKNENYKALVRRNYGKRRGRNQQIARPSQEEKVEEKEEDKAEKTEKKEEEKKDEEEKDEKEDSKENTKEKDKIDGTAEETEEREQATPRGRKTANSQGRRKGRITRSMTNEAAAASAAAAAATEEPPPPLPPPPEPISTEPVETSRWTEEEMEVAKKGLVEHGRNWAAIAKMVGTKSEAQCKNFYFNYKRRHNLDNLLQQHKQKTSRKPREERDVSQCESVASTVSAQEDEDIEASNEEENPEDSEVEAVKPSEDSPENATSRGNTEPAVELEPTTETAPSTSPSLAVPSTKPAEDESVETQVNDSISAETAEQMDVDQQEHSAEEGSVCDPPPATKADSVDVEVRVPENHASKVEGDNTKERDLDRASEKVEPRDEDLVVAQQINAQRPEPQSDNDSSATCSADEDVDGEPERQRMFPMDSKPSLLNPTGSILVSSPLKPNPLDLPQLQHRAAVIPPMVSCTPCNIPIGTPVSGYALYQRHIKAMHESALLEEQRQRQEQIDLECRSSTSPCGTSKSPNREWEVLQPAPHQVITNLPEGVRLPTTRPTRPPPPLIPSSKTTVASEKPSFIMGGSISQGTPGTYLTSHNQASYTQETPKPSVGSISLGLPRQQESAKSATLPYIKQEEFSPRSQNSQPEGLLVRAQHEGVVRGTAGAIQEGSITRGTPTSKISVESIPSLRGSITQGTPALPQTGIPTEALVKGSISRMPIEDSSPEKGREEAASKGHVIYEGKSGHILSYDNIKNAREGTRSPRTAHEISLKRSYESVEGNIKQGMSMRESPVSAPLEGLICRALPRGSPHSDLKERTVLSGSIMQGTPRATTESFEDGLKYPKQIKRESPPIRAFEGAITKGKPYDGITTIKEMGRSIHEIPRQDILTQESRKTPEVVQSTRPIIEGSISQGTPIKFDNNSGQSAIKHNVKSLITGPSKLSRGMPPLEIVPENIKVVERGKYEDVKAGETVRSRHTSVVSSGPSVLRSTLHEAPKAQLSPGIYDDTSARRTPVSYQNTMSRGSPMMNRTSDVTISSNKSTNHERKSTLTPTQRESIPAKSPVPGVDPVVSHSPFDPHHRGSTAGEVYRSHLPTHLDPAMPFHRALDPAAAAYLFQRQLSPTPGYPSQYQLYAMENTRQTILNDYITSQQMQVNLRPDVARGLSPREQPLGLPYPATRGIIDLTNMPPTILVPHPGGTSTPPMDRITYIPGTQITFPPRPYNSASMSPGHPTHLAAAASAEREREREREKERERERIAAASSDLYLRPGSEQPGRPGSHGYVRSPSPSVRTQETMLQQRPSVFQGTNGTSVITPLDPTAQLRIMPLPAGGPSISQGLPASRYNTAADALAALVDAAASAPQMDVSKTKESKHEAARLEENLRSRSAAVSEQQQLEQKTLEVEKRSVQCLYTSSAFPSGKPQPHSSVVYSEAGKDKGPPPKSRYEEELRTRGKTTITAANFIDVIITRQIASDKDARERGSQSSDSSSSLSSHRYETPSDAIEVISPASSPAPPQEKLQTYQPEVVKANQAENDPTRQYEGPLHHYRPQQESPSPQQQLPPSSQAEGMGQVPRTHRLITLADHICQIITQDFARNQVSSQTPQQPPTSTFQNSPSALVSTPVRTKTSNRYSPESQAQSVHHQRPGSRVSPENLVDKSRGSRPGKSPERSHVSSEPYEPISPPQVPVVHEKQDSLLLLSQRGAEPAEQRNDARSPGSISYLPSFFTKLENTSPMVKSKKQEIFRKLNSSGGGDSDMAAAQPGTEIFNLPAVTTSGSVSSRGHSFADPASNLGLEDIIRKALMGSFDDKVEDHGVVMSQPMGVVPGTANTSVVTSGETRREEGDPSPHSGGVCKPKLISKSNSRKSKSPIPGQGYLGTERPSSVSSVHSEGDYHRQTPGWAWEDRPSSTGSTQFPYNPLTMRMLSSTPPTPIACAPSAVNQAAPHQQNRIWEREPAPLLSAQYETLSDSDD

For the compound `CC(C)[C@H]1NC(=O)[C@@H](C)[C@H](C/C=C\CCC(=O)O)NC(=O)[C@@H](Cc2ccccc2)NC(=O)[C@@H](C)NC1=O`, the inhibition in test [1], in [2], in test [3], in test [4] and in [5] was less than 50% throughout.

Take `CC(C)[C@H]1NC(=O)[C@H](C)[C@@H](C/C=C\CCC(=O)O)NC(=O)[C@@H](Cc2ccccc2)NC(=O)[C@@H](C)NC1=O`: the inhibition in test [1], in test [2], in [3], in test [4] and in [5] was less than 50% each time.

As to `CC(C)[C@H]1NC(=O)[C@@H](C)[C@@H](C/C=C\CCC(N)=O)NC(=O)[C@@H](Cc2ccccc2)NC(=O)[C@@H](C)NC1=O` [AZUMAMIDE A], the Ki in [6] is 3.2 µM; in test [7] it was greater than 5 µM; in test [8], greater than 5000 nM; in test [9] it was greater than 5 µM; in test [10], greater than 5 µM. The inhibition in test [4] and in test [5] was less than 50% throughout.

Regarding `CC(C)[C@H]1NC(=O)[C@@H](C)[C@@H](C/C=C\CCC(N)=O)NC(=O)[C@@H](Cc2ccc(O)cc2)NC(=O)[C@@H](C)NC1=O` [AZUMAMIDE B], the inhibition in test [1], in test [4] and in test [5] was less than 50% in each case. The inhibition constant (Ki) in [6] was 3 µM; in [7], greater than 5 µM; in [8] it was 5000 nM; in test [10], 3 µM.

Turning to `CC(C)[C@H]1NC(=O)[C@@H](C)[C@@H](C/C=C\CCC(=O)O)NC(=O)[C@@H](Cc2ccc(O)cc2)NC(=O)[C@@H](C)NC1=O` [AZUMAMIDE C], the inhibition constant (Ki) was 0.014 µM in [6]; 0.035 µM in [7]; 32 nM in [8]; 0.01 µM in [11]; greater than 5 µM in test [9]; 2 µM in test [12]. The inhibitory constant (Ki) in [10] was 0.04 µM.

As to `C[C@@H]1C(=O)N[C@H](C)C(=O)N[C@H](C)C(=O)N[C@H](Cc2ccccc2)C(=O)N[C@@H]1C/C=C\CCC(N)=O` [AZUMAMIDE D], the inhibition in test [1], in test [4] and in test [5] was less than 50% in each case. Further, the Ki was 3.7 µM in test [6], greater than 5 µM in test [7], greater than 5000 nM in [8] and greater than 5 µM in test [10].

With `CC(C)[C@H]1NC(=O)[C@@H](C)[C@@H](C/C=C\CCC(=O)O)NC(=O)[C@@H](Cc2ccccc2)NC(=O)[C@@H](C)NC1=O` [AZUMAMIDE E], the inhibition constant (Ki) in [6] was 0.025 µM; in test [7] it was 0.06 µM; in test [11], 0.02 µM; in [9], 4.4 µM; in [12], greater than 5 µM.

`C/C=C1\NC(=O)[C@H]2CSSCC/C=C/[C@H](CC(=O)N[C@H](C(C)C)C(=O)N2)OC(=O)[C@H](C(C)C)NC1=O` [ROMIDEPSIN]: the inhibitory constant (Ki) in [8] is 0.002 nM.

(Values after ChEMBL document CHEMBL2417416, “Total synthesis and full histone deacetylase inhibitory profiling of Azumamides A-E as well as β²- epi-Azumamide E and β³-epi-Azumamide E” (J Med Chem, 2013).)
